Experimental data: ChEMBL document CHEMBL1629431, “Synthesis and antitumor activity of some 2, 3-disubstituted quinazolin-4(3H)-ones and 4, 6- disubstituted- 1, 2, 3, 4-tetrahydroquinazolin-2H-ones” (2010)

Experiments:
Type in all cases: functional
HCT-116 = assay: Growth inhibition of human HCT116 cells at 10 uM after 48 hrs by coulter counter method; conditions: HCT-116, 48 h, read-out: GI
Procedure, shortened: (§1)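 Single high-dose NCI 60-cell-line panel screen across nine tumor subpanels. Test solutions (0.2 mL) were added in duplicate to wells holding 1.8 mL of culture at 6 × 10⁴ cells/mL. Controls got PBS and DMSO at identical dilutions. Incubation was 48 h at 37 °C in humidified 5% CO₂. Cells were diluted 10-fold in saline, Coulter-counted and dilution-corrected. Results were expressed as percent growth inhibition versus control.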

OVCAR-8 = assay: Growth inhibition of human OVCAR8 cells at 10 uM after 48 hrs by coulter counter method; conditions: OVCAR-8, 48 h, read-out: GI; procedure, shortened: as §1
786-0 = assay: Growth inhibition of human 786-0 cells at 10 uM after 48 hrs by coulter counter method; conditions: 786-0, 48 h, read-out: GI; procedure, shortened: as §1
PC-3 = assay: Growth inhibition of human PC3 cells at 10 uM after 48 hrs by coulter counter method; conditions: PC-3, 48 h, read-out: GI; procedure, shortened: as §1
HL-60(TB) = assay: Growth inhibition of human HL-60(TB) cells at 10 uM after 48 hrs by coulter counter method; conditions: HL-60, 48 h, read-out: GI
Procedure, shortened: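 Part of the NCI 60-cell-line single-high-dose panel. Cells were seeded at 6 × 10⁴ cells/mL with test solution in duplicate wells, alongside PBS/DMSO controls at identical dilutions. Plates were held 48 h at 37 °C in a humidified 5% CO₂ incubator. Cells were then diluted 10-fold in saline and counted by Coulter counter, with counts corrected for dilution. Results are percent growth of treated cells, reported as GI %.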

CAKI-1 = assay: Growth inhibition of human Caki1 cells at 10 uM after 48 hrs by coulter counter method; conditions: CAKI-1, 48 h, read-out: GI; procedure, shortened: as §1
SK-OV-3 = assay: Growth inhibition of human SKOV3 cells at 10 uM after 48 hrs by coulter counter method; conditions: SK-OV-3, 48 h, read-out: GI; procedure, shortened: as §1
HOP-92 = assay: Growth inhibition of human HOP92 cells at 10 uM after 48 hrs by coulter counter method; conditions: HOP-92, 48 h, read-out: GI; procedure, shortened: as §1
SF-268 = assay: Growth inhibition of human SF268 cells at 10 uM after 48 hrs by coulter counter method; conditions: SF-268, 48 h, read-out: GI; procedure, shortened: as §1
M14 = assay: Growth inhibition of human M14 cells at 10 uM after 48 hrs by coulter counter method; conditions: M14, 48 h, read-out: GI; procedure, shortened: as §1
KM12 = assay: Growth inhibition of human KM12 cells at 10 uM after 48 hrs by coulter counter method; conditions: KM12, 48 h, read-out: GI; procedure, shortened: as §1
K562 = assay: Growth inhibition of human K562 cells at 10 uM after 48 hrs by coulter counter method; conditions: K562, 48 h, read-out: GI; procedure, shortened: as §1
NCI-H522 = assay: Growth inhibition of human NCI-H522 cells at 10 uM after 48 hrs by coulter counter method; conditions: NCI-H522, 48 h, read-out: GI; procedure, shortened: as §1
MDA-MB-468 = assay: Growth inhibition of human MDA-MB-468 cells at 10 uM after 48 hrs by coulter counter method; conditions: MDA-MB-468, 48 h, read-out: GI; procedure, shortened: as §1
SN12C = assay: Growth inhibition of human SN12C cells at 10 uM after 48 hrs by coulter counter method; conditions: read-out: GI; procedure, shortened: as §1
UACC-62 = assay: Growth inhibition of human UACC62 cells at 10 uM after 48 hrs by coulter counter method; conditions: UACC-62, 48 h, read-out: GI; procedure, shortened: as §1
SF-539 = assay: Growth inhibition of human SF539 cells at 10 uM after 48 hrs by coulter counter method; conditions: SF-539, 48 h, read-out: GI; procedure, shortened: as §1
MDA-MB-231 = assay: Growth inhibition of human MDA-MB-231 cells at 10 uM after 48 hrs by coulter counter method; conditions: MDA-MB-231, 48 h, read-out: GI; procedure, shortened: as §1
SK-MEL-28 = assay: Growth inhibition of human SK-MEL-28 cells at 10 uM after 48 hrs by coulter counter method; conditions: SK-MEL-28, 48 h, read-out: GI; procedure, shortened: as §1
T47D = assay: Growth inhibition of human T47D cells at 10 uM after 48 hrs by coulter counter method; conditions: read-out: GI; procedure, shortened: as §1
[1] = Growth inhibition of human Hs 578T cells at 10 uM after 48 hrs by coulter counter method; conditions: read-out: GI; procedure, shortened: as §1
U-251 = assay: Growth inhibition of human U251 cells at 10 uM after 48 hrs by coulter counter method; conditions: U-251, 48 h, read-out: GI; procedure, shortened: as §1
NCI-H226 = assay: Growth inhibition of human NCI-H226 cells at 10 uM after 48 hrs by coulter counter method; conditions: NCI-H226, 48 h, read-out: GI; procedure, shortened: as §1
MCF7 = assay: Growth inhibition of human MCF7 cells at 10 uM after 48 hrs by coulter counter method; conditions: MCF7, 48 h, read-out: GI; procedure, shortened: as §1
A549 = assay: Growth inhibition of human A549 cells at 10 uM after 48 hrs by coulter counter method; conditions: A549, 48 h, read-out: GI; procedure, shortened: as §1
NCI-H23 = assay: Growth inhibition of human NCI-H23 cells at 10 uM after 48 hrs by coulter counter method; conditions: NCI-H23, 48 h, read-out: GI; procedure, shortened: as §1
[2] = Growth inhibition of human […] cells at 10 uM after 48 hrs by coulter counter method; conditions: read-out: GI; procedure, shortened: as §1
SNB-75 = assay: Growth inhibition of human SNB75 cells at 10 uM after 48 hrs by coulter counter method; conditions: SNB-75, 48 h, read-out: GI; procedure, shortened: as §1
OVCAR-4 = assay: Growth inhibition of human OVCAR4 cells at 10 uM after 48 hrs by coulter counter method; conditions: OVCAR-4, 48 h, read-out: GI; procedure, shortened: as §1
IGROV-1 = assay: Growth inhibition of human IGROV1 cells at 10 uM after 48 hrs by coulter counter method; conditions: IGROV-1, 48 h, read-out: GI; procedure, shortened: as §1
UO-31 = assay: Growth inhibition of human UO31 cells at 10 uM after 48 hrs by coulter counter method; conditions: UO-31, 48 h, read-out: GI; procedure, shortened: as §1
MOLT-4 = assay: Growth inhibition of human MOLT4 cells at 10 uM after 48 hrs by coulter counter method; conditions: MOLT-4, 48 h, read-out: GI; procedure, shortened: as §1
COLO 205 = assay: Growth inhibition of human COLO205 cells at 10 uM after 48 hrs by coulter counter method; conditions: COLO 205, 48 h, read-out: GI; procedure, shortened: as §1
SK-MEL-2 = assay: Growth inhibition of human SK-MEL-2 cells at 10 uM after 48 hrs by coulter counter method; conditions: SK-MEL-2, 48 h, read-out: GI; procedure, shortened: as §1
HT-29 = assay: Growth inhibition of human HT-29 cells at 10 uM after 48 hrs by coulter counter method; conditions: HT-29, 48 h, read-out: GI; procedure, shortened: as §1
CCRF-CEM = assay: Growth inhibition of human CCRF-CEM cells at 10 uM after 48 hrs by coulter counter method; conditions: read-out: GI; procedure, shortened: as §1
SR = assay: Growth inhibition of human SR cells at 10 uM after 48 hrs by coulter counter method; conditions: read-out: GI; procedure, shortened: as §1
BT-549 = assay: Growth inhibition of human BT549 cells at 10 uM after 48 hrs by coulter counter method; conditions: BT-549, 48 h, read-out: GI; procedure, shortened: as §1
SF-295 = assay: Growth inhibition of human SF295 cells at 10 uM after 48 hrs by coulter counter method; conditions: SF-295, 48 h, read-out: GI; procedure, shortened: as §1

SMILES | inhibition of growth at 10 µM (HCT-116) | inhibition of growth at 10 µM (OVCAR-8) | inhibition of growth at 10 µM (786-0) | inhibition of growth at 10 µM (PC-3) | inhibition of growth at 10 µM (HL-60(TB)) | inhibition of growth at 10 µM (CAKI-1) | inhibition of growth at 10 µM (SK-OV-3) | inhibition of growth at 10 µM (HOP-92) | inhibition of growth at 10 µM (SF-268) | inhibition of growth at 10 µM (M14) | inhibition of growth at 10 µM (KM12) | inhibition of growth at 10 µM (K562) | inhibition of growth at 10 µM (NCI-H522) | inhibition of growth at 10 µM (MDA-MB-468) | inhibition of growth at 10 µM (SN12C) | inhibition of growth at 10 µM (UACC-62) | inhibition of growth at 10 µM (SF-539) | inhibition of growth at 10 µM (MDA-MB-231) | inhibition of growth at 10 µM (SK-MEL-28) | inhibition of growth at 10 µM (T47D) | also measured
CSc1nc2ccccc2c(=O)n1-c1ccc(Cl)cc1 | 30% | 30% | 30% | 50.3% | 32% | 30% | 30% | 30% | 30% | 30% | 30% | 44.1% | 30% | 30% | 30% | 30% | 30% | 30% | 30% | 47% | inhibition of growth at 10 µM [1]: 30%; inhibition of growth at 10 µM (U-251): 30%; inhibition of growth at 10 µM (NCI-H226): 30%; inhibition of growth at 10 µM (MCF7): 30%; inhibition of growth at 10 µM (A549): 30%; inhibition of growth at 10 µM (NCI-H23): 30%; inhibition of growth at 10 µM [2]: 35.8%; inhibition of growth at 10 µM (SNB-75): 30%; inhibition of growth at 10 µM (OVCAR-4): 30%; inhibition of growth at 10 µM (IGROV-1): 30%; inhibition of growth at 10 µM (UO-31): 30%; inhibition of growth at 10 µM (MOLT-4): 31.4%; inhibition of growth at 10 µM (COLO 205): 30%; inhibition of growth at 10 µM (SK-MEL-2): 30%
COc1ccc(C2NC(=O)Nc3ccc(C(=O)Nc4ccccn4)cc32)cc1 (stereo not given) | 30% | 30% | 30% | 30% | 30% | 30% | 30% | 30% | 30% | 30% | 30% | 30% | 30% | 30% | 30% | 30% | 30% | 30% | 30% | 37.6% | inhibition of growth at 10 µM (HT-29): 30%; inhibition of growth at 10 µM (CCRF-CEM): 30%; inhibition of growth at 10 µM (SR): 30%; inhibition of growth at 10 µM (BT-549): 30%; inhibition of growth at 10 µM [1]: 30%; inhibition of growth at 10 µM (U-251): 30%; inhibition of growth at 10 µM (NCI-H226): 30%; inhibition of growth at 10 µM (MCF7): 30%; inhibition of growth at 10 µM (A549): 30%; inhibition of growth at 10 µM (NCI-H23): 30%; inhibition of growth at 10 µM (SNB-75): 30%; inhibition of growth at 10 µM (OVCAR-4): 30%; inhibition of growth at 10 µM (IGROV-1): 30%; inhibition of growth at 10 µM (UO-31): 34.3%; inhibition of growth at 10 µM (MOLT-4): 30%; inhibition of growth at 10 µM (COLO 205): 30%; inhibition of growth at 10 µM (SK-MEL-2): 30%
COc1ccc(C2NC(=O)Nc3ccc(CNc4ccccn4)cc32)cc1 (stereo not given) | 36.8% | 30% | 30% | 30% | 30% | 30% | 30% | 30% | 30% | 30% | 30% | 30% | 30% | 30% | 30% | 30% | 30% | 30.2% | 30% | 33.1% | inhibition of growth at 10 µM (HT-29): 30%; inhibition of growth at 10 µM (CCRF-CEM): 30%; inhibition of growth at 10 µM (SR): 30%; inhibition of growth at 10 µM (BT-549): 30%; inhibition of growth at 10 µM [1]: 30%; inhibition of growth at 10 µM (U-251): 30%; inhibition of growth at 10 µM (NCI-H226): 30%; inhibition of growth at 10 µM (MCF7): 30%; inhibition of growth at 10 µM (A549): 30%; inhibition of growth at 10 µM (NCI-H23): 30%; inhibition of growth at 10 µM (SNB-75): 30%; inhibition of growth at 10 µM (OVCAR-4): 30%; inhibition of growth at 10 µM (IGROV-1): 30%; inhibition of growth at 10 µM (UO-31): 30%; inhibition of growth at 10 µM (MOLT-4): 30%; inhibition of growth at 10 µM (COLO 205): 30%; inhibition of growth at 10 µM (SK-MEL-2): 30%
COc1ccc(-n2c(Nc3cc(O)[nH]c(=O)n3)nc3ccccc3c2=O)cc1 | – | – | – | – | – | – | – | – | – | – | – | – | – | – | – | – | – | – | – | – | inhibition of growth at 10 µM (SF-295): 80.8%
CCn1c(Nc2cc(O)nc(S)n2)nc2ccccc2c1=O | – | – | – | – | – | – | – | – | – | – | – | – | – | – | – | – | – | – | – | – | inhibition of growth at 10 µM (SF-295): 59.9%
